We go through four compounds from ChEMBL document CHEMBL4184298, “Development of Potent Inhibitors of Receptor Tyrosine Kinases by Ligand-Based Drug Design and Target-Biased Phenotypic Screening” (J Med Chem, 2018).

The target in one assay is Aurora kinase B (Homo sapiens, UniProt Q96GD4). In words: Inhibition of wild-type human partial length AURKB (D25 to A303 residues) expressed in mammalian expression system using poly [Glu, Try] 4:1 as substrate in presence of [gamma-33P]ATP. Summed up:
(§1)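 Radiometric assay on recombinant kinase: ³³P incorporation into the kinase substrate was measured and activity was expressed relative to a DMSO control.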

In assay [1] the target is Epithelial discoidin domain-containing receptor 1 (Homo sapiens, UniProt Q08345). Briefly: Inhibition of wild-type human partial length DDR1 (R565 to V876 residues) expressed in bacterial expression system using poly [Glu, Try] 4:1 as substrate in presence of [gamma-33P]ATP. The method, boiled down:
as §1

For assay [2], the target named is Epidermal growth factor receptor (Homo sapiens, UniProt P00533). In words: Inhibition of wild-type human partial length EGFR (R669 to V1011 residues) expressed in bacterial expression system using poly [Glu, Try] 4:1 as substrate in presence of [gamma-33P]ATP. The method, boiled down:
as §1

Assay [3] has as its target Receptor-type tyrosine-protein kinase FLT3 (Homo sapiens, UniProt P36888, D835Y). Briefly: Inhibition of human partial length FLT3 D835Y mutant (Q580 to Y969 residues) expressed in bacterial expression system using poly [Glu, Try] 4:1 as substrate in presence of [gamma-33P]ATP. Summed up:
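Recombinant kinase assays were run radiometrically by an outside contract service. Activity was read as 33P incorporation into each kinase's substrate and expressed relative to a DMSO control.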

A further assay concerns MOLM-13. Briefly: Antiproliferative activity against human MOLM13 cells after 5 days by PrestoBlue assay. Format: functional, cell-based.
A further assay relates to MV4-11. In words: Antiproliferative activity against human MV4-11 cells after 5 days by PrestoBlue assay. In kind it is functional, cell-based.
Assay [4] is described as follows: Selectivity ratio of EC50 for human AXL-negative BT474 cells to EC50 for mouse AXL-positive breast cancer cells. Format: functional. Summed up:
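AXL− BT474 and AXL+ cells were each dosed with 8-point half-log series (0.03–100 μM) and read by PrestoBlue at day 5 (n = 2). EC50s were fitted for each line, and the ratio is EC50(AXL−)/EC50(AXL+).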

A further assay relates to BT-474. In words: Antiproliferative activity against human AXL-negative BT474 cells after 5 days by PrestoBlue assay. Format: functional, cell-based. As to conditions: BT-474, 120 h. The method, boiled down: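 8-point half-log dose–response, 0.03–100 μM. Cell viability read with PrestoBlue reagent at day 5. EC50 calculated from the curves. SD from n = 2. Screened alongside an AXL+ line, with foretinib as the positive control.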

Activity calls are given as the source filed them. No cut-off for these calls is given here.

Chain of Epidermal growth factor receptor (P00533 whole entry, the tested form may be a part): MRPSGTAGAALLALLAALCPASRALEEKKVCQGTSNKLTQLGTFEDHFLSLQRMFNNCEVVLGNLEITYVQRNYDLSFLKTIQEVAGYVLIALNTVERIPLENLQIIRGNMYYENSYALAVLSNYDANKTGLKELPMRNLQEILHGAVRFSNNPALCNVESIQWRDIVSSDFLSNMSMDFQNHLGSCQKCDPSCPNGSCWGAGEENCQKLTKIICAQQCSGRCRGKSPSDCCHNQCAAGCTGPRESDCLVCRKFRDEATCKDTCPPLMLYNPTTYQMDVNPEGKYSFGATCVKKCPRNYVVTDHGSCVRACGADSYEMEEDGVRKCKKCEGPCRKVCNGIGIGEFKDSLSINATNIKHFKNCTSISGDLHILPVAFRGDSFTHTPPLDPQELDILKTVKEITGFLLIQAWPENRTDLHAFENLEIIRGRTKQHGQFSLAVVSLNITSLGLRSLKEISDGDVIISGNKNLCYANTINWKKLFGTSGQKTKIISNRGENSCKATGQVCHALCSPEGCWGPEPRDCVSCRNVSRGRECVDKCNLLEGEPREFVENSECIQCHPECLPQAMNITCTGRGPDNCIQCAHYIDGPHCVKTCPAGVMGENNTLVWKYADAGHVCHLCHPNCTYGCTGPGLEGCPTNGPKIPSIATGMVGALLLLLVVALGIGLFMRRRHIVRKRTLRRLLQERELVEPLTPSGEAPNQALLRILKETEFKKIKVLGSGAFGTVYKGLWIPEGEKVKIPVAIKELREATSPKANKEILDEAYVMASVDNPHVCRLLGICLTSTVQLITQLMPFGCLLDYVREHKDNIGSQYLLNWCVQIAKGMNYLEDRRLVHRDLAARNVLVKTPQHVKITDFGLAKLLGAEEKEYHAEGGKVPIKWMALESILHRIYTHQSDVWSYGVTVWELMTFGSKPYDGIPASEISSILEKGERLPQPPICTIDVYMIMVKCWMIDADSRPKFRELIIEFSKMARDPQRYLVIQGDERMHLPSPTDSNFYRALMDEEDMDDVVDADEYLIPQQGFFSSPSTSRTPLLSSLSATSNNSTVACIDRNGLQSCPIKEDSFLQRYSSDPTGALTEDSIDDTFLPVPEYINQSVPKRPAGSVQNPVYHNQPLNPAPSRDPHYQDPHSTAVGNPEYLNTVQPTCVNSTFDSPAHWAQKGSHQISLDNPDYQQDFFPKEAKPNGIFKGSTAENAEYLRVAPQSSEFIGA
Chain of Aurora kinase B (Q96GD4 whole entry, the tested form may be a part): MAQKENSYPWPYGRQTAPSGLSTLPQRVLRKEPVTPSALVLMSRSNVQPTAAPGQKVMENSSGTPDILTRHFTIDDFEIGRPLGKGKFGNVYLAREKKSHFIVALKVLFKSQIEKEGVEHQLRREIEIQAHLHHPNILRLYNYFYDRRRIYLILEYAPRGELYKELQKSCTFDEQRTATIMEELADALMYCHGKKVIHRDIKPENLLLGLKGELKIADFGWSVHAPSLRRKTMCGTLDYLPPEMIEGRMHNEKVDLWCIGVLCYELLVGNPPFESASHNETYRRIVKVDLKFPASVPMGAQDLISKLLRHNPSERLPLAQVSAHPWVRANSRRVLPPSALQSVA
Chain of Epithelial discoidin domain-containing receptor 1 (Q08345 whole entry, the tested form may be a part): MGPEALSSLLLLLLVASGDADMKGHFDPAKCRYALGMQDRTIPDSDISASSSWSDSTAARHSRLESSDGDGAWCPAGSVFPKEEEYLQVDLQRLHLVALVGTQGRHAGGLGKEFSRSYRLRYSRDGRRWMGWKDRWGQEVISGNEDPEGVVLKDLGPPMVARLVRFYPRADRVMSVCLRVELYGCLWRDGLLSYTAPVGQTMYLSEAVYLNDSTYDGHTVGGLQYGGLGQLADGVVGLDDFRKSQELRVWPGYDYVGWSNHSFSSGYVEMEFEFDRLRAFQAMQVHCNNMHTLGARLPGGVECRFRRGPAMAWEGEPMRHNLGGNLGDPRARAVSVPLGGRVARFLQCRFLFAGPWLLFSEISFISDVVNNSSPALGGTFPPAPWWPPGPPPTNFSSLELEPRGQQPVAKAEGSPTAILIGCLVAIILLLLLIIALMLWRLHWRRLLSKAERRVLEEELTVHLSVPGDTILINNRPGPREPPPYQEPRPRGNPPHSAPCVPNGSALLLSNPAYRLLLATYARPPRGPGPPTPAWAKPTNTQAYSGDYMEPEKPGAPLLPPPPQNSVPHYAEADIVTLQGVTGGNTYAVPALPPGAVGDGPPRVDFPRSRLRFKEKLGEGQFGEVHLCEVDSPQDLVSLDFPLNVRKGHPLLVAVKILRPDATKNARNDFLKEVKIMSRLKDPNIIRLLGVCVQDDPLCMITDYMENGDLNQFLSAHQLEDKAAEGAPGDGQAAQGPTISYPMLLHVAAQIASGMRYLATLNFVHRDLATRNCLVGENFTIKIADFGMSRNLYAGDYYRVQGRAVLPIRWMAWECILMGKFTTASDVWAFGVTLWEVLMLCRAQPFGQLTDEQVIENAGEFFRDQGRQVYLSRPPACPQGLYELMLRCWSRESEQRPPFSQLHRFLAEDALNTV

Regarding `Nc1nc(Nc2ccc3c(c2)CC[C@@H](N2CCCC2)CC3)nn1-c1cc2c(nn1)-c1ccccc1CCC2` [BEMCENTINIB], the IC50 on Aurora kinase B was determined as 100 nM; in assay [1] it was 20 nM; in assay [2], 3900 nM; in assay [3], 2 nM. The result in the assay with MOLM-13 and in the assay on MV4-11 was Active.
Turning to `CNc1ncc2c(-c3ccc(N4CCN(C)CC4)nc3)nn(CC3CCCC3)c2n1`, the IC50 on Aurora kinase B is 170 nM; in assay [1] it was 100 nM; in assay [2] it was more than 10000 nM; in assay [3], 12 nM. For the same compound, the result in the assay on MOLM-13 and in the assay on MV4-11 was Active.
With `CNc1ncc2c(-c3ccc(N4CCNCC4)cc3)nn(Cc3cn(Cc4ccccc4)nn3)c2n1`, the “Ratio EC50” value in assay [4] was less than 1.
Compound `CNc1ncc2c(-c3ccc(N4CCNCC4)nc3)nn(CC3CCCC3)c2n1` showed an EC50 in the assay with BT-474 of 1640 nM. Further, the “Ratio EC50” value in assay [4] is 2.

The IC50 is the point on the concentration scale where inhibition reaches its midpoint. The term EC50 denotes the concentration needed to bring the measured effect to its halfway point. A lower EC50 goes with an effect from little substance.
